Measurements from ChEMBL document CHEMBL1148697, “Synthesis and evaluation of new arylbenzo[b]thiophene and diarylthiophene derivatives as inhibitors of the NorA multidrug transporter of Staphylococcus aureus” (2007).
Values after ≈ are worked out from the molar mass of the structure shown.

How the values were obtained:
Type in all cases: functional
[1] = system: MCF7; assay: Cytotoxicity against MCF7 cells at 10 uM; conditions: Homo sapiens
Outline: (§1)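 Cytotoxicity tested in KB, MCF7 and MCF7R cells with compounds at 10⁻⁵ M.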

[2] = system: Staphylococcus aureus; assay: Increase in ciprofloxacine uptake in quinolone/macrolide-resistant Staphylococcus aureus […] at 20 mg/L after 10 mins
Outline: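 Cells grown in LB to OD660 0.7–0.8, washed twice and concentrated 20-fold in 100 mM phosphate pH 7.2 with 1 mM MgSO4 and 0.4% glucose. Preincubated 5 min at 37 °C, then ciprofloxacin 10 mg/L added. Samples spun through silicone oil, pellets lysed in glycine–HCl pH 3.0 at 100 °C for 10 min. Fluorescence (ex 242/em 487 nm) read against a lysate standard curve, as ng per 10⁹ CFU.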

[3] = system: Staphylococcus aureus; assay: Effect on ethidium bromide efflux in quinolone/macrolide-resistant Staphylococcus aureus NorA by measuring remaining initial ethidium concentration at 20 mg/L after 10 mins
Outline: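 S. aureus NorA 1199B grown in LB at 37 °C to A660 0.7–0.8, then loaded with EtBr (10 mg/L) plus CCCP (20 mg/L) for 10 min at 37 °C. Cells spun and resuspended in LB at 37 °C without EtBr, inhibitor added at resuspension. Fluorescence read continuously for 10 min and expressed as percentage of initial fluorescence. At least three experiments.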

[4] = system: KB; assay: Cytotoxicity against KB cells at 10 uM; conditions: Homo sapiens; outline: as §1
[5] = system: Bacillus subtilis; assay: Effect on ethium bromide efflux in Bacillus subtilis at 20 mg/L after 10 mins
Outline: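 B. subtilis ΔΔ (bmr::cat blt::erm) carried plasmid pBEV, which expresses NorA from a strong promoter. Cells were transferred into PBS pH 7.2 with 0.5% glucose at 37 °C. They were loaded with EtBr (10 mg/L) plus CCCP (20 mg/L) for 10 min at 37 °C, spun down and resuspended in LB without EtBr, adding the inhibitor at that point. Fluorescence was recorded continuously for 10 min and expressed as % of initial. Each experiment was done at least three times.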

[6] = system: Staphylococcus aureus; assay: Increase in ciprofloxacine uptake in quinolone/macrolide-susceptible Staphylococcus aureus 1199 at 20 mg/L after 10 mins
Outline: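 Silicone-oil uptake assay. Cells were grown in LB to OD660 0.7–0.8, washed, and concentrated 20-fold in 100 mM phosphate pH 7.2 with 1 mM MgSO₄ and 0.4% glucose. After 5 min at 37 °C, ciprofloxacin was added at 10 mg/L. Timed samples were spun through silicone oil and the pellets lysed in 0.1 M glycine–HCl pH 3.0 at 100 °C for 10 min. Lysate fluorescence (ex 242/em 487 nm) was read against a standard curve and reported as ng per 10⁹ CFU.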

[7] = system: MCF7R; assay: Cytotoxicity against MCF7R cells at 10 uM; conditions: Homo sapiens; outline: as §1
[8] = system: Staphylococcus aureus; assay: Antibacterial activity against quinolone/macrolide-susceptible Staphylococcus aureus ATCC 25923
Outline: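 MIC by twofold serial dilution in Mueller–Hinton broth with 10⁶ CFU/mL inoculum. Read as the lowest concentration with no visible growth after 18 h at 37 °C. Run in triplicate.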

[9] = system: Staphylococcus aureus; assay: Antibacterial activity against quinolone/macrolide-susceptible Staphylococcus aureus ATCC 25923 assessed as growth
Outline: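 Single-concentration growth screen: compound added from DMSO solution to a final 100 mg/L in MH medium with 10⁶ CFU/mL bacteria. Incubated at 37 °C with growth read at 650 nm after 1, 2, 8 and 24 h. Ampicillin was the positive control and DMSO the negative control. Scored ++ for no growth, + for growth <10% of the negative control, – otherwise.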

[10] = system: MCF7R; assay: Cytotoxicity against MCF7R cells at 0.25 nM; conditions: Homo sapiens
[11] = system: MCF7; assay: Cytotoxicity against MCF7 cells at 0.25 nM; conditions: Homo sapiens
[12] = system: KB; assay: Cytotoxicity against KB cells at 0.25 nM; conditions: Homo sapiens

| SMILES | inhibition at 10 µM [1] [%] | inhibition at 10 µM [4] [%] | inhibition at 10 µM [7] [%] | further results |
| --- | --- | --- | --- | --- |
| O=Cc1c(-c2ccccc2)sc2ccccc12 | 51 | 42 | 37 | Activity [2]: 0.07 a.u.; Remaining ethidium fluorescence (% of initial) [3]: 72%; Activity [5]: 5%; Activity [6]: 0.08 a.u. |
| COc1cc(-c2cccc(C(F)(F)F)c2)sc1-c1cccnc1 | 0 | 7 | 0 |  |
| N#Cc1ccccc1-c1sc2ccccc2c1C=O | 38 | 51 | 33 |  |
| COc1cc(-c2cccnc2)sc1-c1cccnc1 |  |  |  | MIC [8]: 100 µg/mL (≈ 373 µM) |
| COC(=O)C(Cc1c(-c2ccc(C#N)cc2)sc2ccccc12)NC(=O)c1ccccc1 (racemic) | 12 | 35 | 32 | Activity [9]: <10% |
| O=Cc1c(-c2ccc(Cl)cc2)sc2ccccc12 | 69 | 67 | 35 |  |
| O=Cc1c(-c2ccc(C(F)(F)F)cc2)sc2ccccc12 | 73 | 88 | 59 |  |
| COc1c(-c2cccnc2)sc2ccccc12 |  |  |  | MIC [8]: 100 µg/mL (≈ 414 µM) |
| N#Cc1c(-c2ccc(Cl)cc2)sc2ccccc12 | 27 | 29 | 18 |  |
| N#Cc1c(-c2cccc(Cl)c2)sc2ccccc12 | 36 | 23 | 20 |  |
| CC(=O)O[C@@]12CO[C@@H]1C[C@H](O)[C@@]1(C)C(=O)[C@H](O)C3=C(C)[C@@H](OC(=O)[C@H](O)[C@@H](NC(=O)OC(C)(C)C)c4ccccc4)C[C@@](O)([C@@H](OC(=O)c4ccccc4)[C@H]21)C3(C)C [DOCETAXEL] |  |  |  | inhibition at 0.00025 µM [10]: 4%; inhibition at 0.00025 µM [11]: 31%; inhibition at 0.00025 µM [12]: 87% |
| COC(=O)[C@H]1[C@H]2C[C@@H]3c4[nH]c5cc(OC)ccc5c4CCN3C[C@H]2C[C@@H](OC(=O)c2cc(OC)c(OC)c(OC)c2)[C@@H]1OC [RESERPINE] |  |  |  | Remaining ethidium fluorescence (% of initial) [3]: 72% |
| COC(=O)/C(=C/c1c(-c2ccc(C#N)cc2)sc2ccccc12)NC(=O)c1ccccc1 | 0 | 24 |  |  |
| N#Cc1ccccc1-c1c(OCC(F)(F)F)sc2ccccc12 | 92 | 100 | 97 |  |
| N#Cc1sc2ccccc2c1-c1cccnc1 | 18 | 37 | 22 |  |
| N#Cc1ccccc1-c1sc2ccccc2c1OCC(F)(F)F | 49 | 56 | 39 |  |
| COc1ccsc1-c1ccccc1C#N | 17 | 11 | 4 |  |
| O=Cc1ccsc1-c1ccccc1 | 16 | 33 | 0 |  |
| FC(F)(F)COc1c(-c2cccnc2)sc2ccccc12 |  |  |  | MIC [8]: 100 µg/mL (≈ 323 µM) |
| COc1ccc(-c2sc3ccccc3c2C=O)cc1 | 62 | 89 | 80 |  |
| O=Cc1c(-c2cccnc2)sc2ccccc12 | 3 | 18 | 0 | Remaining ethidium fluorescence (% of initial) [3]: 72% |
| O=Cc1c(-c2ccccc2)oc2ccccc12 | 47 | 67 | 37 | Remaining ethidium fluorescence (% of initial) [3]: 72% |
